This is an account of results in the M2OR odorant receptor database.

Molecules are shown by their SMILES. Numbering of substitutions follows the chain as printed.
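Further: active if original authors judged signal statistically different from baseline.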

One assay relates to T1, OR2T3 R298C.
T1 sequence (whole entry): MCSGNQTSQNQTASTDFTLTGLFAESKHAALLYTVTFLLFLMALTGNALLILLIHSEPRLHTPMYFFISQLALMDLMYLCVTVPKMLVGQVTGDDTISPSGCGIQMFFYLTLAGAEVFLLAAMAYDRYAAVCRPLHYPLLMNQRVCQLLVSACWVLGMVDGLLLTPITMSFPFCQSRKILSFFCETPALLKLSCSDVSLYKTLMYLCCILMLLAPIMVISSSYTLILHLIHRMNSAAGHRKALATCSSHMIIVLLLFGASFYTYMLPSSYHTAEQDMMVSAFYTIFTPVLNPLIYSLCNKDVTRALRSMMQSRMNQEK
Particulars: stereoisomer not certain. The essentials: (§1)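 Whether a receptor–molecule pair is responsive (active) rests on the original authors' judgment that its measured signal was statistically different from baseline. Pairs without that judgment are non-responsive (inactive). Sources used varied assay methods, commonly transient luciferase assays in mammalian cell lines.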
Take `CCCC(S)CCOC(C)=O` (stereo unspecified): the “odorant receptor agonist call” value was “inactive”.
On to `CC1=C(O)C(=O)OC1C` (stereo unspecified), for which the “odorant receptor agonist call” value is “inactive”.
As for `CC1=NC(C)C(C)S1` (stereo unspecified), the “odorant receptor agonist call” value was “inactive”.
On the same count and under the same terms, with `CCC1OC(C)=C(O)C1=O` (stereo unspecified) the entry was “inactive”; with `CCCCCCC=CCCC=O`, “inactive”.
On the same count and under the same terms, to `CCC1OC(=O)C(O)=C1C` (stereo unspecified) belongs “inactive”; to `CC1=C(O)C(=O)C(C)O1` (stereo unspecified), “inactive”.
On the same count and under the same terms, to `Cc1cnc(C)c(C)n1` belongs “inactive”.

Another assay deals with T2, OR2T3 Y109H.
T2 sequence (whole entry): T1 sequence (whole entry) with Y109H, C298R
Particulars: stereoisomer not certain. The essentials:
as §1
Take `CCCC(S)CCOC(C)=O` (stereo unspecified): the “odorant receptor agonist call” value is “inactive”.
Same read-out and setting: with `CC1=C(O)C(=O)OC1C` (stereo unspecified) the entry was “inactive”; with `CC1=NC(C)C(C)S1` (stereo unspecified), “inactive”; with `CCC1OC(C)=C(O)C1=O` (stereo unspecified), “inactive”.
Still for that read-out and setting: with `CCCCCCC=CCCC=O` the entry was “inactive”; with `CCC1OC(=O)C(O)=C1C` (stereo unspecified), “inactive”; with `CC1=C(O)C(=O)C(C)O1` (stereo unspecified), “inactive”.
The same measure, in the same setting: with `Cc1cnc(C)c(C)n1` the entry was “inactive”.

The target in another assay is T3, OR2T33 (Homo sapiens) (UniProt Q8NG76).
T3 sequence (whole entry): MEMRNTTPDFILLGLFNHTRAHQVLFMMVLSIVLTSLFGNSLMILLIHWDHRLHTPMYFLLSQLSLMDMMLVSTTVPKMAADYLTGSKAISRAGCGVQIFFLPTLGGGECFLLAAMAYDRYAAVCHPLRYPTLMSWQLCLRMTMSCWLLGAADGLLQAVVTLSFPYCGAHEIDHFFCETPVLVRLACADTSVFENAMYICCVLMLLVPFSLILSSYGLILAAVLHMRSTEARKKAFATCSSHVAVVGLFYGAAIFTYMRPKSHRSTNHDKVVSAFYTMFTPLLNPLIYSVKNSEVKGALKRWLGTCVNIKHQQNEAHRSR
Conditions: stereoisomer not certain. The gist of the method:
as §1
Take `CC(=O)c1c(C)c([N+](=O)[O-])c(C(C)(C)C)c([N+](=O)[O-])c1C`: the “odorant receptor agonist call” value is “inactive”.
In the case of `CC1CCCCCCCCCCCCC(=O)C1` (stereo unspecified), the “odorant receptor agonist call” value is “inactive”.
On the same count and under the same terms, with `CCCC(S)CCOC(C)=O` (stereo unspecified) the entry was “inactive”; with `CC(CO)CS` (stereo unspecified), “inactive”; with `CCCCCC(S)C(C)CO` (stereo unspecified), “inactive”.
Still for that read-out and setting: with `CC1=C(O)C(=O)OC1C` (stereo unspecified) the entry was “inactive”.
As to `CCCCCC(=O)C(C)C(C)=O` (stereo unspecified), the “odorant receptor agonist call” value was “inactive”.
For `CCCCC(S)C(C)CO` (stereo unspecified), the “odorant receptor agonist call” value was “inactive”.
Same read-out and setting: to `CC1=NC(C)C(C)S1` (stereo unspecified) belongs “inactive”.
As for `CCC1OC(C)=C(O)C1=O` (stereo unspecified), the “odorant receptor agonist call” value was “inactive”.
Still for that read-out and setting: to `CCCCCCC=CCCC=O` belongs “inactive”.
Still for that read-out and setting: to `CCC1OC(=O)C(O)=C1C` (stereo unspecified) belongs “inactive”; to `CC1=C(O)C(=O)C(C)O1` (stereo unspecified), “inactive”.
Same read-out and setting: to `Cc1cnc(C)c(C)n1` belongs “inactive”; to `CCC(S)C(C)CO` (stereo unspecified), “inactive”.

Another assay addresses T4, OR2T34 (Homo sapiens) (UniProt Q8NGX1).
T4 sequence (whole entry): T1 sequence (whole entry) with Y109H, T202M, M204T, A214T, H239R, P267R, C298R
Particulars: stereoisomer not certain. The essentials: as §1
Consider `CC(=O)OCc1ccccc1`, for which the “odorant receptor agonist call” value is “inactive”.
Still for that read-out and setting: with `CC(=O)c1c(C)c([N+](=O)[O-])c(C(C)(C)C)c([N+](=O)[O-])c1C` the entry was “inactive”; with `CC1CCCCCCCCCCCCC(=O)C1` (stereo unspecified), “inactive”.
Same read-out and setting: with `CC1CC(C)(c2ccccc2)CO1` (stereo unspecified) the entry was “inactive”; with `CCCC(S)CCOC(C)=O` (stereo unspecified), “inactive”.
Same read-out and setting: to `C=CC(C)(O)CCC=C(C)CCC=C(C)C` (stereo unspecified) belongs “inactive”; to `OCc1ccccc1`, “inactive”.
`CC(CO)CS` (stereo unspecified): the “odorant receptor agonist call” value was “inactive”.
The same measure, in the same setting: with `CC(C)CCCC(C)(C)O` the entry was “inactive”; with `CCCCCC(S)C(C)CO` (stereo unspecified), “inactive”; with `CCCCCC1C(=O)CCC1CC(=O)OC` (stereo unspecified), “inactive”.
On the same count and under the same terms, to `CCC(=O)C=CC1C(C)=CCCC1(C)C` (stereo unspecified) belongs “inactive”; to `C=CC(C)(CCC=C(C)C)OC(C)=O` (stereo unspecified), “inactive”.
For `CC1=C(O)C(=O)OC1C` (stereo unspecified), the “odorant receptor agonist call” value was “inactive”.
Still for that read-out and setting: to `CC(=O)C=CC1=C(C)CCCC1(C)C` belongs “inactive”; to `CCCCCC(=O)C(C)C(C)=O` (stereo unspecified), “inactive”; to `Cc1ccc(C(C)C)cc1O`, “inactive”.
Same read-out and setting: to `C=CCOC(=O)COCCC(C)C` belongs “inactive”; to `CCCCC(S)C(C)CO` (stereo unspecified), “inactive”; to `CCC=C(C)C(O)CCCCC` (stereo unspecified), “inactive”.
